From ChEMBL document CHEMBL5724801, “EUbOPEN Chemogenomics Library - Multiplex” (2024)
Where “and” joins values, the source holds several entries; their conditions need not be identical. Identical values can stand only once.

System: U2OS
Experiment: Multiplex assay against U2OS
Assay type: toxicity, cell-based
Settings: human
Procedure, shortened: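 Cells were classed with CellPathfinder machine-learning gating, first as Hoechst high-intensity objects or normal cells, then (normal cells) as healthy, pyknosed or fragmented nuclei, and finally (pyknosed cells) as mitotic or apoptotic. Staining of live cells at seeding used Hoechst33342, BioTracker Green Microtubule Cytoskeleton Dye, MitoTracker Red and Annexin V Alexa Fluor 680, with imaging on a CQ1 microscope at 37°C and 5% CO2 after compound addition. Tubulin, mitochondrial-mass and membrane-permeability phenotypes are per cents of healthy-nucleus cells.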

[1] = 12 h, 1 µM, compound concentration 1 uM
[2] = 12 h, 10 µM, compound concentration 10 uM
[3] = 24 h, 1 µM, compound concentration 1 uM
[4] = 24 h, 10 µM, compound concentration 10 uM
[5] = 48 h, 1 µM, compound concentration 1 uM
[6] = 48 h, 10 µM, compound concentration 10 uM

**Q.** `CCOc1ccccc1C(=O)NCC1(N2CCN(CC)CC2)CCCCC1` was tested. Which “Population Apoptotic (%)” value [1] did it give?
**A.** 45.83% and 31.82%

**Q.** What about the “Population Fragmented Nuclei (%)” value [1] of the same molecule?
**A.** 1.72% and 5.19%

**Q.** And the “Population Healthy Nuclei (%)” value [1]?
**A.** 91.38% and 78.52%

**Q.** What about the “Population Hoechst High Intensity Objects (%)” value [1] of the same molecule?
**A.** 0%

**Q.** And the “Population Membrane Permeable-Phenotype (%)” value [1]?
**A.** 1.26% and 8.49%

**Q.** What about the “Population Mitotic Cells (%)” value [1] of the same molecule?
**A.** 54.17% and 68.18%

**Q.** And the “Population Normal (%)” value [1]?
**A.** 100%

**Q.** What about the “Population Pyknosed Nuclei (%)” value [1] of the same molecule?
**A.** 6.9% and 16.3%

**Q.** What about the “Population Tubulin-Different-Phenotype (%)” value [1] of the same molecule?
**A.** 0.63% and 0.94%

**Q.** And the “Total Cell Count” value [1]?
**A.** 348 and 135

**Q.** And the “Population Apoptotic (%)” value [2]?
**A.** 35% and 23.68%

**Q.** What about the “Population Fragmented Nuclei (%)” value [2] of the same molecule?
**A.** 1.81% and 4.03%

**Q.** And the “Population Healthy Nuclei (%)” value [2]?
**A.** 80.05% and 70.47%

**Q.** What about the “Population Hoechst High Intensity Objects (%)” value [2] of the same molecule?
**A.** 0.23% and 0%

**Q.** And the “Population Membrane Permeable-Phenotype (%)” value [2]?
**A.** 16.15% and 31.43%

**Q.** What about the “Population Mitotic Cells (%)” value [2] of the same molecule?
**A.** 65% and 76.32%

**Q.** What about the “Population Normal (%)” value [2] of the same molecule?
**A.** 99.77% and 100%

**Q.** What about the “Population Pyknosed Nuclei (%)” value [2] of the same molecule?
**A.** 18.14% and 25.5%

**Q.** And the “Population Tubulin-Different-Phenotype (%)” value [2]?
**A.** 49.86% and 44.76%

**Q.** What about the “Total Cell Count” value [2] of the same molecule?
**A.** 442 and 149

**Q.** And the “Population Apoptotic (%)” value [3]?
**A.** 46.15% and 50%

**Q.** And the “Population Fragmented Nuclei (%)” value [3]?
**A.** 1.89% and 5.62%

**Q.** And the “Population Healthy Nuclei (%)” value [3]?
**A.** 87.16% and 80.62%

**Q.** And the “Population Hoechst High Intensity Objects (%)” value [3]?
**A.** 0%

**Q.** What about the “Population Membrane Permeable-Phenotype (%)” value [3] of the same molecule?
**A.** 1.21% and 8.53%

**Q.** What about the “Population Mitochondria Different-Phenotype (%)” value [3] of the same molecule?
**A.** 0% and 12.4%

**Q.** And the “Population Mitotic Cells (%)” value [3]?
**A.** 53.85% and 50%

**Q.** What about the “Population Normal (%)” value [3] of the same molecule?
**A.** 100%

**Q.** And the “Population Pyknosed Nuclei (%)” value [3]?
**A.** 10.95% and 13.75%

**Q.** What about the “Population Tubulin-Different-Phenotype (%)” value [3] of the same molecule?
**A.** 0.48% and 1.55%

**Q.** What about the “Total Cell Count” value [3] of the same molecule?
**A.** 475 and 160

**Q.** What about the “Population Apoptotic (%)” value [4] of the same molecule?
**A.** 52.04% and 44.44%

**Q.** What about the “Population Fragmented Nuclei (%)” value [4] of the same molecule?
**A.** 2.49% and 6.29%

**Q.** What about the “Population Healthy Nuclei (%)” value [4] of the same molecule?
**A.** 80.07% and 65.41%

**Q.** And the “Population Hoechst High Intensity Objects (%)” value [4]?
**A.** 0%

**Q.** And the “Population Membrane Permeable-Phenotype (%)” value [4]?
**A.** 8% and 10.58%

**Q.** And the “Population Mitotic Cells (%)” value [4]?
**A.** 47.96% and 55.56%

**Q.** What about the “Population Normal (%)” value [4] of the same molecule?
**A.** 100%

**Q.** And the “Population Pyknosed Nuclei (%)” value [4]?
**A.** 17.44% and 28.3%

**Q.** And the “Population Tubulin-Different-Phenotype (%)” value [4]?
**A.** 29.33% and 41.35%

**Q.** What about the “Population Apoptotic (%)” value [5] of the same molecule?
**A.** 37.84% and 48.15%

**Q.** And the “Population Fragmented Nuclei (%)” value [5]?
**A.** 2.6% and 4.8%

**Q.** What about the “Population Healthy Nuclei (%)” value [5] of the same molecule?
**A.** 88.67% and 71.62%

**Q.** And the “Population Hoechst High Intensity Objects (%)” value [5]?
**A.** 0%

**Q.** And the “Population Membrane Permeable-Phenotype (%)” value [5]?
**A.** 1.33% and 6.1%

**Q.** What about the “Population Mitotic Cells (%)” value [5] of the same molecule?
**A.** 62.16% and 51.85%

**Q.** What about the “Population Normal (%)” value [5] of the same molecule?
**A.** 100%

**Q.** And the “Population Pyknosed Nuclei (%)” value [5]?
**A.** 8.74% and 23.58%

**Q.** What about the “Population Tubulin-Different-Phenotype (%)” value [5] of the same molecule?
**A.** 0.93% and 3.05%

**Q.** What about the “Population Apoptotic (%)” value [6] of the same molecule?
**A.** 58.2% and 70.77%

**Q.** And the “Population Fragmented Nuclei (%)” value [6]?
**A.** 2.88% and 5.66%

**Q.** What about the “Population Healthy Nuclei (%)” value [6] of the same molecule?
**A.** 83.08% and 63.68%

**Q.** What about the “Population Hoechst High Intensity Objects (%)” value [6] of the same molecule?
**A.** 0.11% and 0%

**Q.** And the “Population Mitotic Cells (%)” value [6]?
**A.** 41.8% and 29.23%

**Q.** And the “Population Normal (%)” value [6]?
**A.** 99.89% and 100%

**Q.** What about the “Population Pyknosed Nuclei (%)” value [6] of the same molecule?
**A.** 14.04% and 30.66%

**Q.** And the “Population Tubulin-Different-Phenotype (%)” value [6]?
**A.** 15.24% and 28.89%

**Q.** For `COCCNc1nc2ccc(C#CC3(O)CCCCC3)cc2n1-c1ccnc(N)n1`, which “Population Apoptotic (%)” value [1] is on record?
**A.** 53.85% and 25%

**Q.** And the “Population Fragmented Nuclei (%)” value [1]?
**A.** 1.38% and 4.59%

**Q.** What about the “Population Healthy Nuclei (%)” value [1] of the same molecule?
**A.** 91.46% and 77.06%

**Q.** And the “Population Hoechst High Intensity Objects (%)” value [1]?
**A.** 0%

**Q.** What about the “Population Membrane Permeable-Phenotype (%)” value [1] of the same molecule?
**A.** 0.9% and 4.76%

**Q.** What about the “Population Mitochondria Different-Phenotype (%)” value [1] of the same molecule?
**A.** 0% and 4.76%

**Q.** And the “Population Mitotic Cells (%)” value [1]?
**A.** 46.15% and 75%

**Q.** And the “Population Normal (%)” value [1]?
**A.** 100%

**Q.** What about the “Population Pyknosed Nuclei (%)” value [1] of the same molecule?
**A.** 7.16% and 18.35%

**Q.** And the “Population Tubulin-Different-Phenotype (%)” value [1]?
**A.** 0.6% and 0%

**Q.** And the “Population Apoptotic (%)” value [2]?
**A.** 38.46% and 41.03%

**Q.** And the “Population Fragmented Nuclei (%)” value [2]?
**A.** 1.89% and 3.8%

**Q.** And the “Population Healthy Nuclei (%)” value [2]?
**A.** 82.78% and 75%

**Q.** And the “Population Hoechst High Intensity Objects (%)” value [2]?
**A.** 0%

**Q.** And the “Population Membrane Permeable-Phenotype (%)” value [2]?
**A.** 8.26% and 7.25%

**Q.** What about the “Population Mitotic Cells (%)” value [2] of the same molecule?
**A.** 61.54% and 58.97%

**Q.** And the “Population Normal (%)” value [2]?
**A.** 100%

**Q.** And the “Population Pyknosed Nuclei (%)” value [2]?
**A.** 15.33% and 21.2%

**Q.** What about the “Population Tubulin-Different-Phenotype (%)” value [2] of the same molecule?
**A.** 15.38% and 10.87%

**Q.** What about the “Total Cell Count” value [2] of the same molecule?
**A.** 424 and 184

**Q.** What about the “Population Apoptotic (%)” value [3] of the same molecule?
**A.** 34.62% and 40%

**Q.** What about the “Population Fragmented Nuclei (%)” value [3] of the same molecule?
**A.** 0.86% and 3.12%

**Q.** And the “Population Healthy Nuclei (%)” value [3]?
**A.** 87.96% and 85.16%

**Q.** What about the “Population Hoechst High Intensity Objects (%)” value [3] of the same molecule?
**A.** 0%

**Q.** What about the “Population Membrane Permeable-Phenotype (%)” value [3] of the same molecule?
**A.** 0.49% and 4.59%

**Q.** What about the “Population Mitochondria Different-Phenotype (%)” value [3] of the same molecule?
**A.** 0.24% and 2.75%

**Q.** What about the “Population Mitotic Cells (%)” value [3] of the same molecule?
**A.** 65.38% and 60%

**Q.** What about the “Population Normal (%)” value [3] of the same molecule?
**A.** 100%

**Q.** What about the “Population Pyknosed Nuclei (%)” value [3] of the same molecule?
**A.** 11.18% and 11.72%

**Q.** And the “Population Tubulin-Different-Phenotype (%)” value [3]?
**A.** 0.73% and 0%

**Q.** And the “Population Apoptotic (%)” value [4]?
**A.** 27.97% and 41.07%

**Q.** And the “Population Fragmented Nuclei (%)” value [4]?
**A.** 1.32% and 3.03%

**Q.** And the “Population Healthy Nuclei (%)” value [4]?
**A.** 76.5% and 68.69%

**Q.** What about the “Population Hoechst High Intensity Objects (%)” value [4] of the same molecule?
**A.** 0%

**Q.** And the “Population Membrane Permeable-Phenotype (%)” value [4]?
**A.** 2.7% and 6.62%

**Q.** And the “Population Mitotic Cells (%)” value [4]?
**A.** 72.03% and 58.93%

**Q.** And the “Population Normal (%)” value [4]?
**A.** 100%

**Q.** And the “Population Pyknosed Nuclei (%)” value [4]?
**A.** 22.18% and 28.28%

**Q.** What about the “Population Tubulin-Different-Phenotype (%)” value [4] of the same molecule?
**A.** 15.72% and 8.82%

**Q.** What about the “Total Cell Count” value [4] of the same molecule?
**A.** 532 and 198

**Q.** And the “Population Apoptotic (%)” value [5]?
**A.** 38.1% and 52%

**Q.** What about the “Population Fragmented Nuclei (%)” value [5] of the same molecule?
**A.** 2.24% and 2.58%

**Q.** What about the “Population Healthy Nuclei (%)” value [5] of the same molecule?
**A.** 88.37% and 84.54%

**Q.** What about the “Population Hoechst High Intensity Objects (%)” value [5] of the same molecule?
**A.** 0%

**Q.** What about the “Population Membrane Permeable-Phenotype (%)” value [5] of the same molecule?
**A.** 0.63% and 0.61%

**Q.** And the “Population Mitochondria Different-Phenotype (%)” value [5]?
**A.** 0% and 2.44%

**Q.** And the “Population Mitotic Cells (%)” value [5]?
**A.** 61.9% and 48%

**Q.** What about the “Population Normal (%)” value [5] of the same molecule?
**A.** 100%

**Q.** And the “Population Pyknosed Nuclei (%)” value [5]?
**A.** 9.4% and 12.89%

**Q.** What about the “Population Tubulin-Different-Phenotype (%)” value [5] of the same molecule?
**A.** 1.14% and 1.22%

**Q.** And the “Population Apoptotic (%)” value [6]?
**A.** 45.97% and 47.78%

**Q.** And the “Population Fragmented Nuclei (%)” value [6]?
**A.** 2.08% and 1.2%

**Q.** What about the “Population Healthy Nuclei (%)” value [6] of the same molecule?
**A.** 81.79% and 62.65%

**Q.** What about the “Population Hoechst High Intensity Objects (%)” value [6] of the same molecule?
**A.** 0%

**Q.** What about the “Population Membrane Permeable-Phenotype (%)” value [6] of the same molecule?
**A.** 2.38% and 2.56%

**Q.** What about the “Population Mitotic Cells (%)” value [6] of the same molecule?
**A.** 54.03% and 52.22%

**Q.** What about the “Population Normal (%)” value [6] of the same molecule?
**A.** 100%

**Q.** What about the “Population Pyknosed Nuclei (%)” value [6] of the same molecule?
**A.** 16.12% and 36.14%

**Q.** What about the “Population Tubulin-Different-Phenotype (%)” value [6] of the same molecule?
**A.** 13.35% and 7.69%
